# Assay results taken from ChEMBL document CHEMBL1137710, “Synthesis and in vitro antitumor activity of new quinoxaline derivatives” (2009).
# How the values were obtained:
# Type in all cases: functional
# OVCAR-4 = test: Growth inhibition of human OVCAR4 cells after 48 hrs by sulforhodamine B assay; settings: OVCAR-4, 48 h
# Method in brief: (§1)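 NCI 60-human-tumor-cell-line panel, with compounds tested over a 5-log dose range. Values are taken from dose-response curves as log10 molar concentrations: GI50 is 50% net growth inhibition, TGI is total growth inhibition, and LC50 is 50% net cell death.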
# NCI-H322M = test: Growth inhibition of human NCI-H322M cells after 48 hrs by sulforhodamine B assay; method in brief: as §1
# UACC-62 = test: Growth inhibition of human UACC62 cells after 48 hrs by sulforhodamine B assay; settings: UACC-62, 48 h
# Method in brief: (§2)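 Run in the NCI 60-human-tumour-cell-line panel, tested over a 5-log dose range. Dose–response curves gave three values per cell line, each as a log10 molar concentration: GI50 (50% inhibition of net cell growth), TGI (total inhibition of net growth) and LC50 (50% net cell death). The mean graph midpoint is the arithmetic mean over all lines, with insensitive lines entered at the highest concentration tested.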
# SK-MEL-28 = test: Growth inhibition of human SK-MEL-28 cells after 48 hrs by sulforhodamine B assay; settings: SK-MEL-28, 48 h; method in brief: as §1
# NCI-H23 = test: Growth inhibition of human NCI-H23 cells after 48 hrs by sulforhodamine B assay; settings: NCI-H23, 48 h; method in brief: as §1
# SNB-19 = test: Growth inhibition of human SNB19 cells after 48 hrs by sulforhodamine B assay; settings: SNB-19, 48 h; method in brief: as §2
# COLO 205 = test: Growth inhibition of human COLO205 cells after 48 hrs by sulforhodamine B assay; settings: COLO 205, 48 h; method in brief: as §1
# SK-MEL-2 = test: Growth inhibition of human SK-MEL-2 cells after 48 hrs by sulforhodamine B assay; settings: SK-MEL-2, 48 h; method in brief: as §1
# SF-268 [1] = test: Anticancer activity against human SF268 cells assessed as cell growth at 100 uM after 48 hrs by sulforhodamine B assay; settings: SF-268, 48 h, read-out: Activity
# LOX IMVI = test: Growth inhibition of human LOXIMVI cells after 48 hrs by sulforhodamine B assay; method in brief: as §1
# OVCAR-3 = test: Growth inhibition of human OVCAR-3 cells after 48 hrs by sulforhodamine B assay; settings: OVCAR-3, 48 h; method in brief: as §1
# U-251 = test: Growth inhibition of human U251 cells after 48 hrs by sulforhodamine B assay; settings: U-251, 48 h; method in brief: as §2
# M14 = test: Growth inhibition of human M14 cells after 48 hrs by sulforhodamine B assay; settings: M14, 48 h; method in brief: as §1
# SF-295 = test: Growth inhibition of human SF295 cells after 48 hrs by sulforhodamine B assay; settings: SF-295, 48 h; method in brief: as §1
# NCI-H522 = test: Growth inhibition of human NCI-H522 cells after 48 hrs by sulforhodamine B assay; settings: NCI-H522, 48 h; method in brief: as §1
# SF-268 [2] = test: Growth inhibition of human SF268 cells after 48 hrs by sulforhodamine B assay; settings: SF-268, 48 h; method in brief: as §1
# [3] = Growth inhibition of human Hs 578T cells after 48 hrs by sulforhodamine B assay; method in brief: as §1
# MDA-MB-435 = test: Growth inhibition of human MDA-MB-435 cells after 48 hrs by sulforhodamine B assay; settings: MDA-MB-435, 48 h; method in brief: as §1
# [4] = Growth inhibition of human […] cells after 48 hrs by sulforhodamine B assay; method in brief: as §1
# CAKI-1 = test: Growth inhibition of human Caki1 cells after 48 hrs by sulforhodamine B assay; settings: CAKI-1, 48 h; method in brief: as §1
# K562 = test: Growth inhibition of human K562 cells after 48 hrs by sulforhodamine B assay; settings: K562, 48 h; method in brief: as §1
# OVCAR-5 = test: Growth inhibition of human OVCAR5 cells after 48 hrs by sulforhodamine B assay; settings: OVCAR-5, 48 h; method in brief: as §1
# SW-620 = test: Growth inhibition of human SW620 cells after 48 hrs by sulforhodamine B assay; settings: SW-620, 48 h; method in brief: as §2
# MDA-MB-231 = test: Growth inhibition of human MDA-MB-231 cells after 48 hrs by sulforhodamine B assay; settings: MDA-MB-231, 48 h; method in brief: as §1
# NCI/ADR-RES = test: Growth inhibition of human NCI/ADR-RES cells after 48 hrs by sulforhodamine B assay; method in brief: as §1
# RXF 393 = test: Growth inhibition of human RXF393 cells after 48 hrs by sulforhodamine B assay; settings: RXF 393, 48 h; method in brief: as §1
# MCF7 = test: Anticancer activity against human MCF7 cells assessed as cell growth at 100 uM after 48 hrs by sulforhodamine B assay; settings: MCF7, 48 h, read-out: Activity
# SK-MEL-5 = test: Growth inhibition of human SK-MEL-5 cells after 48 hrs by sulforhodamine B assay; settings: SK-MEL-5, 48 h; method in brief: as §1
# 786-0 = test: Growth inhibition of human 786-0 cells after 48 hrs by sulforhodamine B assay; settings: 786-0, 48 h; method in brief: as §1
# [5] = read-out: pLC50 (the source's name) (converted)
compound,measurement,setting,value
COc1ccc(CNc2nc3cc(N)cc(N)c3nc2-c2ccccc2)cc1OC,GI50,OVCAR-4,2.69 µM
same,CC50,OVCAR-4; [5],52.5 µM
same,TGI,OVCAR-4; read-out: pTGI (converted),7.41 µM
same,GI50,NCI-H322M,22.9 µM
same,LC50,NCI-H322M,100 µM
same,TGI,NCI-H322M; read-out: pTGI (converted),47.9 µM
same,GI50,UACC-62,12.9 µM
same,CC50,UACC-62; [5],53.7 µM
same,TGI,UACC-62; read-out: pTGI (converted),26.3 µM
same,GI50,SK-MEL-28,13.5 µM
same,CC50,SK-MEL-28; [5],67.6 µM
same,TGI,SK-MEL-28; read-out: pTGI (converted),30.2 µM
same,GI50,NCI-H23,17 µM
same,LC50 (50% net cell kill concentration),NCI-H23,91.2 µM
same,TGI,NCI-H23; read-out: pTGI (converted),39.8 µM
same,GI50,SNB-19,25.7 µM
same,LC50,SNB-19,> 100 µM
same,TGI,SNB-19; read-out: pTGI (converted),> 100 µM
same,GI50,COLO 205,7.94 µM
same,LC50 (50% net cell kill),COLO 205,> 100 µM
same,TGI,COLO 205; read-out: pTGI (converted),> 100 µM
same,GI50,SK-MEL-2,8.71 µM
same,CC50,SK-MEL-2; [5],> 100 µM
same,TGI,SK-MEL-2; read-out: pTGI (converted),30.2 µM
same,growth at 100 µM,SF-268 [1],47%
same,GI50,LOX IMVI,3.09 µM
same,LC50,LOX IMVI,> 100 µM
same,TGI,LOX IMVI; read-out: pTGI (converted),14.1 µM
same,GI50,OVCAR-3,1.32 µM
same,CC50,OVCAR-3; [5],8.51 µM
same,TGI,OVCAR-3; read-out: pTGI (converted),3.31 µM
same,GI50,U-251,17 µM
same,LC50 (50% net cell kill),U-251,89.1 µM
same,TGI,U-251; read-out: pTGI (converted),38.9 µM
same,GI50,M14,4.27 µM
same,CC50,M14; [5],33.9 µM
same,TGI,M14; read-out: pTGI (converted),7.76 µM
same,GI50,SF-295,13.2 µM
same,LC50 (50% net cell kill),SF-295,58.9 µM
same,TGI,SF-295; read-out: pTGI (converted),28.2 µM
same,GI50,NCI-H522,2.69 µM
same,LC50,NCI-H522,63.1 µM
same,TGI,NCI-H522; read-out: pTGI (converted),6.31 µM
same,GI50,SF-268 [2],14.8 µM
same,LC50,SF-268 [2],> 100 µM
same,TGI,SF-268 [2]; read-out: pTGI (converted),60.3 µM
same,GI50,[3],33.9 µM
same,CC50,[3]; [5],> 100 µM
same,TGI,[3]; read-out: pTGI (converted),> 100 µM
same,GI50,MDA-MB-435,1.95 µM
same,CC50,MDA-MB-435; [5],8.51 µM
same,TGI,MDA-MB-435; read-out: pTGI (converted),4.07 µM
same,GI50,[4],2.14 µM
same,LC50,[4],> 100 µM
same,TGI,[4]; read-out: pTGI (converted),7.24 µM
same,GI50,CAKI-1,11.2 µM
same,CC50,CAKI-1; [5],53.7 µM
same,TGI,CAKI-1; read-out: pTGI (converted),24.5 µM
same,GI50,K562,6.03 µM
same,LC50,K562,> 100 µM
same,TGI,K562; read-out: pTGI (converted),> 100 µM
same,GI50,OVCAR-5,20.9 µM
same,CC50,OVCAR-5; [5],81.3 µM
same,TGI,OVCAR-5; read-out: pTGI (converted),41.7 µM
same,GI50,SW-620,5.25 µM
same,CC50,SW-620; [5],> 100 µM
same,TGI,SW-620; read-out: pTGI (converted),> 100 µM
same,GI50,MDA-MB-231,11.2 µM
same,CC50,MDA-MB-231; [5],79.4 µM
same,TGI,MDA-MB-231; read-out: pTGI (converted),29.5 µM
same,GI50,NCI/ADR-RES,17.8 µM
same,CC50,NCI/ADR-RES; [5],> 100 µM
same,TGI,NCI/ADR-RES; read-out: pTGI (converted),66.1 µM
same,GI50,RXF 393,19.1 µM
same,CC50,RXF 393; [5],> 100 µM
same,TGI,RXF 393; read-out: pTGI (converted),> 100 µM
same,growth at 100 µM,MCF7,0%
same,GI50,SK-MEL-5,10 µM
same,CC50,SK-MEL-5; [5],77.6 µM
same,TGI,SK-MEL-5; read-out: pTGI (converted),27.5 µM
same,GI50,786-0,15.5 µM
same,CC50,786-0; [5],75.9 µM
same,TGI,786-0; read-out: pTGI (converted),34.7 µM
